# Source: ChEMBL document CHEMBL1821666, “Anti-inflammatory principles from Cordyceps sinensis” (J Nat Prod, 2011)
# Activity calls are given as the source filed them. The rule behind the calls is not given here.
# Legend:
# [1] = Antioxidant activity assessed DPPH scavenging activity; type: functional
# How it was run: (§1)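 DPPH free-radical scavenging was measured in a cell-free system, with IC50 determined. Constituents were also screened at 500 μM.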
# [2] = Antioxidant activity assessed DPPH scavenging activity at 500 uM; type: functional; how it was run: as §1
# [3] = (§2) Anti-inflammatory activity in human neutrophils assessed as inhibition of FMLP/CB-induced elastase release; type: functional, cell-based; conditions: Neutrophil
# How it was run: (§3)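 Human neutrophils were activated with FMLP plus cytochalasin B (FMLP/CB). IC50 is the concentration giving 50% inhibition of the response. Values are mean ± SEM, n = 3–4.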
# [4] = (§4) Anti-inflammatory activity in human neutrophils assessed as inhibition of FMLP/CB-induced superoxide anion generation; type: functional, cell-based; conditions: Neutrophil; how it was run: as §3
# [5] = Anti-inflammatory activity in human neutrophils assessed as inhibition of FMLP/CB-induced elastase release at 10 ug/mL; type: functional; conditions: Neutrophil
# How it was run: (§5)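 Human neutrophils were activated with FMLP/CB. Percentage inhibition of the response was measured with samples at 10 μg/mL. Values are mean ± SEM, n = 3–4, and significance was tested against the control value.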
# [6] = Anti-inflammatory activity in human neutrophils assessed as inhibition of FMLP/CB-induced superoxide anion generation at 10 ug/mL; type: functional; conditions: Neutrophil; how it was run: as §5
# Neutrophil [7] = assay: as §2; type: functional, cell-based; how it was run: as §3
# Neutrophil [8] = assay: as §4; type: functional, cell-based; how it was run: as §3
Compound,inhibition [2],further results
O=c1c(-c2ccc(O)c(O)c2)coc2cc(O)ccc12,,IC50 [1]: 32 µM
CC(C)[C@@H](C)/C=C/[C@@H](C)[C@H]1CC[C@H]2C3=CC=C4C[C@@H](O[C@@H]5O[C@H](CO)[C@@H](O)[C@H](O)[C@H]5O)CC[C@]4(C)[C@H]3CC[C@]12C,inactive,IC50 [3]: 5.62 µg/mL; IC50 [4]: 5.42 µg/mL
CC(C)C[C@@H]1NC(=O)[C@@H]2CC[C@@H](O)N2C1=O,inactive,
CC(C)[C@@H]1NC(=O)[C@@H]2CCCN2C1=O,inactive,
Cc1occc(=O)c1O,inactive,
O=C(O)c1cc2c([nH]c3ccccc32)c(-c2ccc(CO)o2)n1,inactive,
O=C(O)c1ccco1,inactive,
O=C1C[C@H](O)[C@@H](CO)O1,inactive,
O=C1N[C@@H](Cc2ccc(O)cc2)C(=O)N2CCC[C@@H]12,inactive,
O=C1N[C@@H](Cc2ccccc2)C(=O)N2CCC[C@@H]12,inactive,
O=C1O[C@H]([C@@H](O)CO)C(O)=C1O [ASCORBIC ACID],,IC50 [1]: 38.6 µM
O=c1c(-c2ccc(O)cc2)coc2cc(O)ccc12 [DAIDZEIN],inactive,IC50 [4]: 6.19 µg/mL
COc1cc(/C=C/C(=O)O[C@H]2CC[C@]34C[C@]35CC[C@]3(C)[C@@H]([C@H](C)CCC=C(C)C)CC[C@@]3(C)[C@@H]5CC[C@H]4C2(C)C)ccc1O [GAMMA ORYZANOL],inactive,inhibition at 10 µg/mL [5]: 41.6%; inhibition at 10 µg/mL [6]: 28.2%
COc1ccc2c(c1)c(CC(=O)O)c(C)n2C(=O)c1ccc(Cl)cc1 [INDOMETHACIN],inactive,IC50 [3]: 32 µg/mL; IC50 [4]: 38.3 µg/mL
OCc1ccc(-c2nccc3c2[nH]c2ccccc23)o1 [PERLOLYRIN],inactive,IC50 [3]: 1.68 µg/mL; inhibition (Neutrophil [7]): Dose-dependent effect; IC50 [4]: 0.45 µg/mL; inhibition (Neutrophil [8]): Dose-dependent effect
